Shown are actives, neighbours in structure and some others; about 3.8% of the full set was active somewhere.
hERG rescue – hERG rescue from dofetilide block, primary screen, cell-based, CHO-hERG, FluxOR thallium flux, dofetilide IC70; dofetilide IC70 present; Voltage-gated inwardly rectifying potassium channel KCNH2 (Homo sapiens), Q12809; activation (rescue from dofetilide block), less the hit threshold, % at 10 µM; 0.51% of 310,000 active;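 active = activation above the mean of controls blocked by dofetilide plus 5 SD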;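 note: thallium influx through hERG after potassium depolarization seen as dye fluorescence rise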
KCNQ1 act – potentiators or activators of KCNQ1 channel, primary screen, cell-based, thallium flux, high-throughput. Potassium voltage-gated channel subfamily KQT member 1 (Homo sapiens), P51787. CHO-K1 KCNQ1, thallium flux FluxOR fluorescence; hits give high values. B-score at 10 µM. 0.35% of 310,000 active. AID 2648, 2010;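 active = fluorescence ratio B-score, a plate-corrected score, at least three library SD, with initial intensity B-score within 5 SD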
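assay system = CHO-K1 cells stably expressing KCNQ1 | medium = assay buffer, equal DMSO in all wells | timing = 37 °C overnight plating, 90-min dark dye load, 20-min compound pretreatment | measured by = kinetic FluxOR thallium fluorescence, 10-s 1-Hz baseline, 110-s post-stimulus read | measure = fluorescence change relative to baseline, converted to B score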
KCNQ1 inh – inhibitors of human KCNQ1 channel, primary screen, cell-based, thallium flux, high-throughput; Potassium voltage-gated channel subfamily KQT member 1 (Homo sapiens), P51787; CHO-K1 KCNQ1, FluxOR thallium flux fluorescence; hits give high values; B-score at 10 µM; 1.3% of 310,000 active; AID 2642, 2010;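 active = compounds whose thallium flux B-score, printed positive for inhibition, exceeds three library SD while starting fluorescence stays within three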;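 note: channel opened by potassium depolarization with thallium stimulus after 20 min compound exposure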
KCNK3 block – human KCNK3 channel inhibitors, primary screen, CHO cells, FluxOR thallium flux, B-score; Potassium channel subfamily K member 3 (Homo sapiens), O14649; FluxOR fluorescence; hits give low values; B-score at 10 µM; 0.84% of 340,000 active; AID 602410, 2012;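 active = B-score under library mean minus 4 SD, starting fluorescence ratio at most library mean plus 5 SD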;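 note: more negative B-score means stronger inhibition of thallium flux through KCNK3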
KCNK9 inh – KCNK9 potassium channel inhibitors, primary screen, HEK293 cells, thallium flux | FluxOR thallium flux fluorescence; hits give low values | B-score at 10 µM | 1.2% of 310,000 active | AID 488922, 2010;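 active = ratio B-score over 3 SD below the library mean, with starting fluorescence within 5 SD of its mean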;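 note: negative B-score means less thallium flux so channel inhibition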
Kir21 block – inhibitors of mouse Kir2.1 inward-rectifier potassium channel. 0.85% of 310,000 active. Inward rectifier potassium channel 2 (Mus musculus), P35561. B-score at 10 µM. HEK293-Kir2.1, FluxOR thallium flux fluorescence; hits give low values;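 active = fluorescence ratio B-score at or below minus 3 SD of library scores, with starting-brightness B-score within 2 SD, cut at about -4.2 in these data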;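 note: channel flux triggered by added potassium and thallium sulfate stimulus; B-score of peak minus minimum fluorescence over baseline after thallium stimulus; more negative B-score means stronger Kir2.1 block with less thallium influx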
Target sequence (P35561 whole entry, looked up): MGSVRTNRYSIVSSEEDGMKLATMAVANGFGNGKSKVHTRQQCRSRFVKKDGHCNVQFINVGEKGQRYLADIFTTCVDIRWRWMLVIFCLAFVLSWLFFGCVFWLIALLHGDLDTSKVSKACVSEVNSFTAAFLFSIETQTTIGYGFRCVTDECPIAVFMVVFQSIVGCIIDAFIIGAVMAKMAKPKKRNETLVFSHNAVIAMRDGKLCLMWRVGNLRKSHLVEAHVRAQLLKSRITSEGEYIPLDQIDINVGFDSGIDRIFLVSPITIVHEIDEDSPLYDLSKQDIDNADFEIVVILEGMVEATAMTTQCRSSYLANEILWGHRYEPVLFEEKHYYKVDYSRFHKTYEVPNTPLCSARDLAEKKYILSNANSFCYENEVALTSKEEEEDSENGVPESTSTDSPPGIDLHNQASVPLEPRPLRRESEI
Numbers without * were called inactive; i = inactive; / = not tested or not shown.

SMILES	hERG rescue	KCNQ1 act	KCNQ1 inh	KCNK3 block	KCNK9 inh	Kir21 block
COc1ccccc1/C=C(\C#N)C(=O)c1cccn1C	-7.3	i	i	i	i	0.26
Cc1cc(O)c(C(C)C)cc1NC(=O)Nc1cccc2ccccc12	-14.0	i	i	i	i	0.51
Cc1cc2c(SCC(=O)NC3CCCC3)ncnc2s1	-6.7	i	i	i	i	0.75
CC(C)Nc1nc(Cl)nc(N(C#N)CN2C(=O)c3ccccc3C2=O)n1	-17.1	i	i	i	i	-5.16*
O=C1N(c2cccc(Cl)c2)C(c2ccc(Cl)cc2)N2CCCN12 (centres undefined)	-19.2	i	i	i	i	1.08
Cc1nnc(Sc2cc(NCCCO)c([N+](=O)[O-])c3nonc23)s1	-23.5	i	10*	i	-7.22*	-7.11*
COc1ccc(-c2cn3c(C)c(C(=O)N4CCCc5ccccc54)sc3n2)cc1	-14.9	i	6*	i	i	-0.76
Cc1ccnc(NC(=O)CCc2c[nH]c3ccccc23)c1	-10.6	i	i	i	i	2.94
COc1cc(/C=C2\C(=O)ON=C2c2ccccc2)cc(Br)c1O	-31.0	i	7*	i	i	-6.63*
CCCCOC(=O)CSc1nc2c(cc1C#N)C(=O)CC(C)(C)C2	-5.8	i	i	i	-8.07*	-0.22
O=C(CCc1ccncc1)N1CCCC(Nc2ccc(F)c(F)c2)C1 (centres undefined)	-9.6	i	i	i	i	-0.72
Cc1ccc(NS(=O)(=O)c2cc(Br)cnc2N)c(Cl)c1	-4.3	i	i	i	i	-2.06
COc1ccccc1N1CCN(CCCN=C2CC(=O)N(C)C(=O)N2C)CC1	/	/	/	i	/	/
CN1OC[C@@H]2CN(Cc3ccc(Cl)cc3)[C@H](c3cccc(Br)c3)C[C@@H]21	/	/	/	i	/	/
Cn1c(NNC(=O)C(c2ccccc2)c2ccccc2)cc(=O)n(C)c1=O	4.9*	i	i	i	i	1.01
Cc1ccc(CNC(=O)CC(C)S(=O)(=O)c2ccc3c(c2)NC(=O)C(C)S3)cc1 (centres undefined)	-9.1	i	i	i	i	0.03
OC1CCN(Cc2cccc3ccccc23)CC1	-8.7	i	i	i	i	-2.7
S=c1nc(COc2ccccc2)[nH]c2ccccc12	76.2*	92*	i	i	i	0.24
COc1ccc(NC(=O)CCNS(=O)(=O)c2ccccc2F)cc1S(N)(=O)=O	-4.8	i	i	i	i	-0.03
COc1cc(OC)cc(C(=O)N[C@H](C(=O)NC2CCCc3ccccc32)C(C)C)c1 (some centres undefined)	/	/	/	i	/	/
COc1ccc(CC(=O)Nc2cccc(-c3csc(C)n3)c2)cc1	-2.3	i	i	i	i	0.56
COc1ccc(S(=O)(=O)CCC(=O)N2c3ccccc3CC2C)cc1 (centres undefined)	-7.8	i	i	i	i	-4.56*
CC(C)(C)NC(=S)NC1CC1	-9.3	i	i	i	i	-1.77
COc1cc2cc(C(=O)Nc3ccc4c(c3)OCCO4)[nH]c2cc1OC	-9.6	i	i	i	i	0.25
Cc1ccc(C2CC(c3ccccc3)=NN2C(=S)Nc2ccccc2)o1 (centres undefined)	-9.8	i	6*	i	i	-1.5
SMILES	hERG rescue	KCNQ1 act	KCNQ1 inh	KCNK3 block	KCNK9 inh	Kir21 block
CC(c1ccccc1)N(CCC(c1ccccc1)C1CCOC(C)(C)C1)C(=O)c1ccco1 (centres undefined)	-36.5	i	9*	i	i	-6.01*
CCN1C(=O)CSc2ccc(C(=O)NCc3ccc(OC)cc3)cc21	-4.6	i	i	i	i	-8.94*
CCN1CCN(CCNC(=O)c2ccc3c(c2)N(Cc2ccc(F)cc2)C(=O)/C(=C/c2ccccc2)S3)CC1	-27.9	i	10*	i	i	0.88
COc1cc(/C=C2\SC(=Nc3ccccc3)NC2=O)cc(Cl)c1O	-1.3	i	i	i	i	-3.27
CN(C)S(=O)(=O)Oc1ccsc1C(=O)Nc1ccccc1Cl	-10.0	i	i	i	i	-1.33
CC1Cc2ccccc2N1c1nc(C2CC2)nc2c1nnn2Cc1ccccc1 (centres undefined)	-5.4	i	6*	i	i	-1.86
O=C(Cn1cc(C(F)(F)F)ccc1=O)NC1CCCC1	/	/	/	i	/	/
Cc1ccccc1OC(C)C(=O)NCCCN1CCOCC1 (centres undefined)	-1.2	i	i	i	i	0.9
COc1cccc(/C=C/C(=O)c2ccc(C)c([N+](=O)[O-])c2)c1	-7.4	i	i	i	i	-5.75*
N#Cc1c(NC(=O)CSc2n[nH]c(Cc3ccccc3)n2)oc(-c2ccccc2)c1-c1ccccc1	-7.2	i	9*	i	i	0.42
Cc1ccc(CN2C(=O)NC(Cc3c[nH]c4ccccc34)C2=O)cc1 (centres undefined)	-14.7	i	i	i	i	-4.34*
O=C(Nc1ccccc1)Nc1ccc(O)c2ccccc12	-22.8	i	6*	i	i	-0.08
COc1ccc(-c2csc3ncnc(N4CCN(S(=O)(=O)c5ccc(C)cc5)CC4)c23)cc1	-13.9	i	i	i	i	-0.07
Cc1nn(-c2ccccc2)c(Cl)c1/C=C1\SC(=S)NC1=O	18.9*	28*	i	i	i	-0.1
CN(C)c1ccc(C(c2nnnn2C(C)(C)C)N2CCN(C(=O)c3ccco3)CC2)cc1 (centres undefined)	-13.7	i	i	i	i	1.97
COc1ccc(OC)c(S(=O)(=O)Nc2cc(OC)c(Cl)cc2OC)c1	-9.4	i	i	i	i	-5.59*
CSCCC(NC(=O)c1ccccc1Cl)C(=O)N(C)Cc1cccs1 (centres undefined)	-17.7	i	i	i	i	0.02
CCc1ccc2c(Cl)c(C(=O)N/N=C/c3c[nH]c4ccccc34)sc2c1	-9.2	i	6*	i	i	0.38
O=C(CSc1nnnn1-c1ccccc1)NCc1cccs1	-9.0	i	i	i	i	-0.06
Cc1ccc(-n2ncc(C(=O)Nc3cc(Cl)cc(Cl)c3)c2C2CCNCC2)cc1C	-25.4	17*	i	i	i	-7.3*
CCCCOc1ccc(C2OC34CCCCC3C(C#N)(C#N)C2(C#N)C(=N)O4)cc1 (centres undefined)	-15.0	i	i	i	i	-0.03

Compound activity: PubChem, Johns Hopkins Ion Channel Center
